In ChEMBL document CHEMBL3792272, “Discovery of Potent and Orally Active Lipoprotein-Associated Phospholipase A2 (Lp-PLA2) Inhibitors as a Potential Therapy for Diabetic Macular Edema” (J Med Chem, 2016):

Tests used:
Type in all cases: ADME, organism-based
[1] = Tmax in Sprague-Dawley rat at 50 mg/kg, po after 0.5 to 24 hrs by LC-MS/MS analysis; details: in vivo
[2] = AUC (0 to 24 hrs) in Sprague-Dawley rat at 50 mg/kg, po after 0.5 to 24 hrs by LC-MS/MS analysis; design: time < 24 hr, dose 50 mg/kg, route oral; details: in vivo
[3] = Cmax in Sprague-Dawley rat at 50 mg/kg, po after 0.5 to 24 hrs by LC-MS/MS analysis; design: dose 50 mg/kg, route oral; details: in vivo
[4] = Volume of distribution at steady state in Sprague-Dawley rat at 10 mg/kg, iv after 5 mins to 24 hrs by LC-MS/MS analysis; details: in vivo, read-out: Vdss
Outline: (§1)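 Male SD rats, n=5 per group, single iv bolus: 5 mg/kg in 5% DMSO/5% Tween-80 in saline, or 10 mg/kg tartrate salt in water. Plasma sampled predose and at 5, 15, 30 min and 1, 3, 5, 7, 24 h. Drug measured by LC-MS. Parameters by noncompartmental analysis of mean concentrations.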

[5] = AUC (0 to 24 hrs) in Sprague-Dawley rat at 10 mg/kg, iv after 5 mins to 24 hrs by LC-MS/MS analysis; design: time < 24 hr, dose 10 mg/kg, route intravenous; details: in vivo; outline: as §1

- Tmax [1]: 4.2 h
- AUC(0-t) at 24 h [2]: 1300 ng·h/mL
- Cmax [3]: 115 ng/mL
- Vd [4]: 34.4 L/kg
- AUC(0-t) at 24 h [5]: 1200 ng·h/mL
Structure (SMILES): CCN(CC)CCN(Cc1ccc(-c2ccc(C(F)(F)F)cc2)cc1)C(=O)Cn1c(SCc2ccc(F)cc2)nc(=O)c2c1CCC2 [DARAPLADIB]
